{
  "source": "ChEMBL document CHEMBL3259621",
  "about": "“Novel merosesquiterpene exerts a potent antitumor activity against breast cancer cells in vitro and in vivo” (Eur J Med Chem, 2014)",
  "key": {"[1]": {"tested_on": "MCF7", "assay": "Cell cycle arrest in human MCF7 cells assessed as accumulation at […] phase at 2 uM after 48 hrs by propidium iodide/RNAse staining-based FACS analysis (reference value: 8.02 %)", "assay_type": "functional"}, "[2]": {"tested_on": "MCF7", "assay": "Induction of apoptosis in human MCF7 cells assessed as late apoptotic cells at 3 uM after 48 hrs by annexin V staining-based flow cytometry (reference value: 3.24 %)", "assay_type": "functional"}, "[3]": {"tested_on": "MCF7", "assay": "Induction of apoptosis in human MCF7 cells assessed as reduction in cyclin D1 protein expression at 2 uM after 4 hrs by Western blotting analysis relative to control", "assay_type": "functional", "design": "scale not given: the % may be the effect or the level left", "how_it_was_run": "(§1)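 MCF-7 seeded at 5 × 10⁴/cm² and exposed at 24 h to 2 µM compound for 0, 4, 8, 16 and 24 h. Lysates separated on 12% SDS gels, transferred to nitrocellulose, blocked in 5% milk. Primary antibodies applied overnight at 4 °C, then secondary 1 h at room temperature. Detection by ECL chemiluminescence with β-actin as loading reference.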"}, "[4]": {"tested_on": "MCF7", "assay": "Induction of apoptosis in human MCF7 cells assessed as reduction in total pRb protein expression at 2 uM after 16 hrs by Western blotting analysis relative to control", "assay_type": "functional", "design": "scale not given: the % may be the effect or the level left", "how_it_was_run": "(§2)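 MCF-7 seeded at 5 × 10⁴ cells/cm², exposed after 24 h to 2 µM for 0, 4, 8, 16 and 24 h. Lysed in SDS sample buffer, run on 12% acrylamide gels, transferred to nitrocellulose and blocked with 5% milk. Primary antibodies overnight at 4 °C (total or phospho-pRb, β-actin), secondary 1 h at room temperature, ECL chemiluminescence detection.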"}, "[5]": {"tested_on": "MCF7", "assay": "Induction of apoptosis in human MCF7 cells assessed as reduction in phosphorylated pRb expression at 2 uM after 16 hrs by Western blotting analysis relative to control", "assay_type": "functional", "design": "scale not given: the % may be the effect or the level left", "how_it_was_run": "as §2"}, "[6]": {"tested_on": "MCF7", "assay": "Induction of apoptosis in human MCF7 cells assessed as reduction in c-myc expression at 2 uM after 16 hrs by Western blotting analysis relative to control", "assay_type": "functional", "design": "scale not given: the % may be the effect or the level left", "how_it_was_run": "as §1"}, "[7]": {"tested_on": "MCF7", "assay": "Induction of apoptosis in human MCF7 cells assessed as reduction in c-myc expression at 2 uM after 24 hrs by Western blotting analysis relative to control", "assay_type": "functional", "design": "scale not given: the % may be the effect or the level left", "how_it_was_run": "as §1"}, "[8]": {"tested_on": "MCF7", "assay": "Induction of apoptosis in human MCF7 cells assessed as increase in total p53 expression level at 2 uM after 4 to 24 hrs by Western blotting analysis relative to control", "assay_type": "functional, cell-based", "how_it_was_run": "as §1"}, "[9]": {"tested_on": "MCF7", "assay": "Induction of apoptosis in human MCF7 cells assessed as increase in PARP cleavage at 2 uM after 4 to 24 hrs by Western blotting analysis relative to control", "assay_type": "functional, cell-based", "how_it_was_run": "as §1"}, "[10]": {"molecular_target": "Mitogen-activated protein kinase; ERK1/ERK2 (Homo sapiens) (UniProt P27361+P28482)", "sequence (P27361 whole entry, looked up)": "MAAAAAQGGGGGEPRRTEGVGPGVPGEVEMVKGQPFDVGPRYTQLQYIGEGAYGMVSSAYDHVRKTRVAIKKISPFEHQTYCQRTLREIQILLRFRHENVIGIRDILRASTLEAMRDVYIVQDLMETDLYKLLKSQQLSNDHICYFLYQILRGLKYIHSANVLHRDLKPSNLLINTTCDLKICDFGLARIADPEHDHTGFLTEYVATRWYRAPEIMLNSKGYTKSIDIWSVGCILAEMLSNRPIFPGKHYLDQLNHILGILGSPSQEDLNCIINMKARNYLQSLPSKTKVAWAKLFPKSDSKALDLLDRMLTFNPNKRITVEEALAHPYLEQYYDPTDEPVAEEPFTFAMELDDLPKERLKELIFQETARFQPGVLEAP", "sequence (P28482 whole entry, looked up)": "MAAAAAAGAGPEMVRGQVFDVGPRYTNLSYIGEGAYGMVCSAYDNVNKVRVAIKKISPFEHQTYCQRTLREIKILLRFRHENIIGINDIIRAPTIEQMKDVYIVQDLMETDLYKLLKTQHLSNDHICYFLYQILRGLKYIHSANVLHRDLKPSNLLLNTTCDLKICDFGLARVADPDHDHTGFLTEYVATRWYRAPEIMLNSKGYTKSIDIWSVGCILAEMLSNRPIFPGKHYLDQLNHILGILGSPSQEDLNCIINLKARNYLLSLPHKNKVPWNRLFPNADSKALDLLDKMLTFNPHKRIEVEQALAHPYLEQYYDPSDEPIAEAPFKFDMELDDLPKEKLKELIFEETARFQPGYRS", "assay": "Increase of p44/42 MAPK phosphorylation in human MCF7 cells at 2 uM after 4 to 24 hrs by Western blotting analysis relative to control", "assay_type": "cell-based", "how_it_was_run": "as §1"}, "[11]": {"assay": "Antitumor activity against mouse E0771 cells allografted in C57BL/6 mouse assessed as mean tumor volume at 5 to 15 mg/kg, po measured on day 42 relative to vehicle-treated control", "assay_type": "functional", "details": "dose mg/kg 5-15", "how_it_was_run": "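C57BL/6 mice (40) injected subcutaneously in the right side with 1 × 10⁶ E0771 cells. At day 9, with tumors at 75 mm³, randomized into four groups of 10 and dosed orally six times with vehicle (1% methylcellulose) or compound at 5, 10 or 15 mg/kg. Tumor volume followed to day 42.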"}, "[12]": {"tested_on": "Mus musculus", "assay": "Toxicity in C57BL/6 mouse allografted with mouse E0771 cells assessed as hair loss at 5 to 15 mg/kg, po", "assay_type": "organism-based", "design": "dose 5-15 mg/kg, route oral", "details": "in vivo", "how_it_was_run": "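C57BL/6 mice (10 per group) injected subcutaneously in the right side with 1 × 10⁶ E0771 cells. At day 9, with tumours at 75 mm³, mice were randomised to oral vehicle (1% methylcellulose) or 5, 10 or 15 mg/kg on six occasions. Animals were monitored to day 42 for survival and for signs of toxicity such as hair loss or diarrhoea.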"}, "[13]": {"tested_on": "MCF7", "assay": "Cytotoxicity against human MCF7 cells assessed as reduction in cell viability after 3 days by SRB assay", "assay_type": "functional, cell-based", "how_it_was_run": "(§3)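 MCF-7 seeded at high density (5 × 10⁴/cm²) and treated at 24 h with compound for 3 days, with or without 20 mM NAC. Viable cells quantified by sulforhodamine B staining, OD 492 nm. Viability reduction expressed versus untreated controls.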"}, "[14]": {"assay": "Cytotoxicity against mouse E0771 cells after 3 days by SRB assay", "assay_type": "functional, cell-based", "details": "E0771, 72 h", "how_it_was_run": "(§4)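 Cells seeded at 5 × 10³ cells/cm² in quadruplicate and, after 24 h, treated with increasing concentrations for 3 days. Compounds diluted from DMSO stock, final DMSO <0.1% v/v. Cells were fixed with cold 10% TCA, stained with 0.4% sulforhodamine B in 1% acetic acid, and dye solubilised in 10 mM Tris-base pH 10.5. OD read at 492 nm. IC50 obtained by linear interpolation on a semi-log dose-response curve.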"}, "[15]": {"tested_on": "A549", "assay": "Cytotoxicity against human A549 cells after 3 days by SRB assay", "assay_type": "functional, cell-based", "details": "A549, 72 h", "how_it_was_run": "(§5)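 Cells seeded in quadruplicate at 5 × 10³ cells/cm². Compound added at 24 h over increasing concentrations for 3 days. Cells fixed with cold 10% TCA, stained with 0.4% sulforhodamine B in 1% acetic acid, dye solubilized in 10 mM Tris pH 10.5, OD read at 492 nm. IC50 taken by linear interpolation of the semi-log dose-response curve. DMSO below 0.1% final.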"}, "[16]": {"tested_on": "T84", "assay": "Cytotoxicity against human T84 cells after 3 days by SRB assay", "assay_type": "functional, cell-based", "details": "T84, 72 h", "how_it_was_run": "as §5"}, "[17]": {"tested_on": "MDA-MB-231", "assay": "Cytotoxicity against human MDA-MB-231 cells after 3 days by SRB assay", "assay_type": "functional, cell-based", "details": "MDA-MB-231, 72 h", "how_it_was_run": "as §4"}, "[18]": {"tested_on": "T47D", "assay": "Cytotoxicity against human T47D cells after 3 days by SRB assay", "assay_type": "functional, cell-based", "details": "72 h", "how_it_was_run": "as §4"}, "[19]": {"assay": "Cytotoxicity against human MCF10A cells after 3 days by SRB assay", "assay_type": "cell-based", "details": "MCF-10A, 72 h", "how_it_was_run": "as §4"}, "[20]": {"assay": "Therapeutic index, ratio of IC50 for human MCF10A cells to IC50 for mouse E0771 cells", "assay_type": "cell-based, MCF-10A", "details": "MCF10A cells versus E0771 cells, read-out: Ratio IC50"}, "[21]": {"tested_on": "MCF7", "assay": "Cytotoxicity against human MCF7 cells assessed as reduction in cell viability at 1 uM after 3 days by SRB assay relative to control", "assay_type": "functional", "how_it_was_run": "as §3"}, "[22]": {"tested_on": "MCF7", "assay": "Cytotoxicity against human MCF7 cells assessed as reduction in cell viability at 2 uM after 3 days by SRB assay relative to control", "assay_type": "functional", "how_it_was_run": "as §3"}, "[23]": {"tested_on": "MCF7", "assay": "Cytotoxicity against human MCF7 cells assessed as reduction in cell viability at 3 uM after 3 days by SRB assay relative to control", "assay_type": "functional", "how_it_was_run": "as §3"}, "[24]": {"tested_on": "MCF7", "assay": "Cytotoxicity against human MCF7 cells at 1 to 3 uM after 3 days by SRB assay in presence of NAC", "assay_type": "functional, cell-based", "how_it_was_run": "as §3"}, "[25]": {"tested_on": "MCF7", "assay": "Cell cycle arrest in human MCF7 cells assessed as accumulation at G0-G1 phase at 1 uM after 24 hrs by propidium iodide/RNAse staining-based FACS analysis (reference value: 42.34 %)", "assay_type": "functional"}, "[26]": {"tested_on": "MCF7", "assay": "Cell cycle arrest in human MCF7 cells assessed as accumulation at S phase at 2 uM after 24 hrs by propidium iodide/RNAse staining-based FACS analysis (reference value: 49.46 %)", "assay_type": "functional"}, "[27]": {"tested_on": "MCF7", "assay": "Cell cycle arrest in human MCF7 cells assessed as accumulation at S phase at 3 uM after 24 hrs by propidium iodide/RNAse staining-based FACS analysis (reference value: 49.46 %)", "assay_type": "functional"}},
  "note": "Active and inactive are the calls of the source. The rule behind the calls is not given here.",
  "data": [
    {"smiles": "C=C1CC[C@@H]2[C@](C)(CCC[C@]2(C)C(=O)OC)[C@H]1Cc1c(C)ccc2c1C(=O)C=CC2=O", "values": [
      {"measurement": "Activity", "setting": "[1]", "value": 31.09, "unit": "%"},
      {"measurement": "Activity", "setting": "[2]", "value": 9.5, "unit": "%"},
      {"measurement": "Activity", "setting": "[3]", "value": 80, "unit": "%"},
      {"measurement": "Activity", "setting": "[4]", "value": 90, "unit": "%"},
      {"measurement": "Activity", "setting": "[5]", "value": 90, "unit": "%"},
      {"measurement": "Activity", "setting": "[6]", "value": 50, "unit": "%"},
      {"measurement": "Activity", "setting": "[7]", "value": 80, "unit": "%"},
      {"measurement": "Activity", "setting": "[8]", "value": "Active"},
      {"measurement": "Activity", "setting": "[9]", "value": "Active"},
      {"measurement": "Activity", "setting": "[10]", "value": "Active"},
      {"measurement": "fold change (FC)", "setting": "[11]", "value": 2.4},
      {"measurement": "Activity", "setting": "[12]", "value": "Non-toxic"},
      {"measurement": "Activity", "setting": "[13]", "value": "Dose-dependent effect"},
      {"measurement": "IC50", "setting": "[14]", "value": 390, "unit": "nM"},
      {"measurement": "IC50", "setting": "[15]", "value": 1380, "unit": "nM"},
      {"measurement": "IC50", "setting": "[16]", "value": 560, "unit": "nM"},
      {"measurement": "IC50", "setting": "[17]", "value": 460, "unit": "nM"},
      {"measurement": "IC50", "setting": "[18]", "value": 630, "unit": "nM"},
      {"measurement": "IC50", "setting": "[19]", "value": 3150, "unit": "nM"},
      {"measurement": "selectivity ratio", "setting": "[20]", "value": 8.08},
      {"measurement": "viability", "setting": "[21]", "value": 90.21, "unit": "%"},
      {"measurement": "viability", "setting": "[22]", "value": 46.09, "unit": "%"},
      {"measurement": "viability", "setting": "[23]", "value": 23.26, "unit": "%"},
      {"measurement": "Activity", "setting": "[24]", "value": "inactive"},
      {"measurement": "Activity", "setting": "[25]", "value": 51.4, "unit": "%"},
      {"measurement": "Activity", "setting": "[26]", "value": 29.15, "unit": "%"},
      {"measurement": "Activity", "setting": "[27]", "value": 4.25, "unit": "%"}
    ]}
  ]
}
